PvdQ acylase – P. aeruginosa PvdQ acylase inhibition; hit rate 0.063% among 340,000; purified PvdQ acylase, fluorescence plate reader; inhibition, % at 10 µM; in the data active = inhibition above about 30%, passing the limit was not always enough; inconclusive = no clear call, values can overlap the other calls;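 note: 0% = vehicle neutral wells and 100% = reference inhibitor wells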
Glyco luc inh – N-linked glycosylation inhibition; D54 ERlucT glycosylation luciferase reporter, 24 h; percent of 100 nM tunicamycin response; reporter increase, % at 12.5 µM; hit rate 0.23% among 360,000; AID 588692;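 active = mean luciferase reporter signal, scaled so untreated is 0 and the glycosylation-blocking control 100, at or above a set limit in every replicate; inconclusive = mean reaches the limit but not every replicate does; inactive = mean below the limit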;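 note: luciferase carries N-glycosylation sites so blocking glycosylation raises the light; 0% = median of neutral control wells and 100% = median of 100 nM tunicamycin wells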
T cruzi repl – T. cruzi replication inhibition | T. cruzi beta-gal in NIH3T3, luminescence, 90 h | inhibition, % (concentration not given with the values) | hit rate 1.4% among 300,000 | AID 1885;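 active = mean inhibition across valid replicates above about 55%, limit read from the data; inconclusive = mean below that limit but half or more replicates reach it; inactive = mean below it, under half of replicates reach it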;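 note: signal also drops with host cell toxicity which is not excluded here; 0% = plate median of DMSO wells and 100% = zero luminescence signal; higher percent means less beta-gal luminescence so fewer parasites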
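System: NIH/3T3 fibroblasts plus reporter T. cruzi. Medium: DMEM plus 2% FBS. Probe or stimulus: 5000 reporter trypomastigotes per well. Compound: single 50 nL compound addition per well in DMSO. Incubation: co-culture of at least 90 h after 3 h attachment. Detection: GalScreen β-gal luminescence, detergent lysis, 60 min. Evaluation: parasite load inhibition, %.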
PfHsp90 set2 – growth inhibition of yeast expressing Plasmodium Hsp90; S. cerevisiae expressing PfHsp90, BacTiter-Glo ATP, 48 h; yeast lacking PDR1 and PDR3 efflux regulators; inhibition, % at 9.4 µM; hit rate 0.32% among 310,000; AID 504621;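 active = every replicate shows inhibition above about 80%, whatever the replicate mean, limit read from the data; inconclusive = mean inhibition reaches the set limit but some replicate falls short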;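 note: 0% = DMSO neutral controls and 100% = 20 µM radicicol positive controls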
CaV13 ICDI inh – Primary screen for inhibitors of IQ motif and Ca2+-dependent inactivation inhibitor domain binding in CACNA1D, Förster resonance energy transfer in living cells, …. AID 743397. inhibition, % at 12.3 µM. hit rate 0.098% among 340,000. HEK cells, CFP/YFP FRET ICDI-IQ, plate reader, 10 min; percent FRET-ratio fall versus neutral wells;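 active = mean replicate inhibition of at least 30% and at least 1% of replicates passing that level; inconclusive = only one of the two criteria is met; inactive = neither criterion is met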;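 note: 0% = median of the neutral control wells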
HSF1 activator – increases HSF-1 driven luciferase reporter signal; hit rate 1.7% among 300,000; NIH3T3-HGL HSF-1 luciferase reporter, MG132, 8 h; 100% = twice DMSO control signal; AID 504408; activation, % at 9 µM;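 active = mean replicate activation of at least 50% with a set share of replicates each reaching 50%; inconclusive = only one of those two conditions met; inactive = mean below 50% and too few replicates reaching it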;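 note: 0% = median of the neutral control wells and 100% = twice that signal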
Starred values were filed as active, the others as inactive. Shown are actives, neighbours in structure and some others; about 3% of the full set was active somewhere.

`O=c1c2ccccc2ncn1CCOCCOc1ccc([N+](=O)[O-])cc1` gave PvdQ acylase 2, Glyco luc inh 0, T cruzi repl 0, PfHsp90 set2 4, CaV13 ICDI inh 0 and HSF1 activator 0.
For CCN1/C(=C\c2ccc3cc(C)ccc3[n+]2CC)Sc2cc(C)c(C)cc21 the results were PvdQ acylase -6, Glyco luc inh 14, T cruzi repl 64*, PfHsp90 set2 94*, CaV13 ICDI inh -5 and HSF1 activator 1.
C[n+]1cccc(NC(=O)c2ccccc2)c1 was read as CaV13 ICDI inh -7.
`Clc1ccc(SCCCCN2CCOCC2)cc1` gave PvdQ acylase -13, Glyco luc inh -1, T cruzi repl 15, PfHsp90 set2 21, CaV13 ICDI inh -5 and HSF1 activator -14.
For Cc1c(-c2nc(N)nc(Nc3ccc(F)cc3)n2)oc2ccccc12 the results were PvdQ acylase -6, Glyco luc inh 8, T cruzi repl 62*, PfHsp90 set2 -12, CaV13 ICDI inh -2 and HSF1 activator 44.
`COc1c(Cl)cc(Cl)cc1/C=C/C(=O)c1ccc(NC(=O)c2cccs2)cc1` gave PvdQ acylase -1, Glyco luc inh -15, T cruzi repl 43, PfHsp90 set2 -14, CaV13 ICDI inh -17 and HSF1 activator 115*.
c1ccc(CNc2nc(-c3ccccn3)nc3ccccc23)cc1 was read as PvdQ acylase -3, Glyco luc inh -7, T cruzi repl 19, PfHsp90 set2 -15, CaV13 ICDI inh -3 and HSF1 activator -7.
Screening Cc1cc(NCCCCO)n2c(nc3ccccc32)c1C#N returned PvdQ acylase 7, Glyco luc inh 0, T cruzi repl 4, PfHsp90 set2 -14, CaV13 ICDI inh -7 and HSF1 activator 0.
COc1ccc2c(c1)C1OCCC1C(c1ccco1)N2 (centres undefined) was read as PvdQ acylase -18, Glyco luc inh -7, T cruzi repl -14, PfHsp90 set2 19 and HSF1 activator 56*.
Screening CCN(Cc1ccncc1)C(=O)c1cc(COc2c(C)cccc2C)on1 returned PvdQ acylase -9, Glyco luc inh -1, T cruzi repl 57*, PfHsp90 set2 12, CaV13 ICDI inh -2 and HSF1 activator 25.
`CN(C)CCN(C)C1CN(Cc2ccccc2)S(=O)(=O)C1` (centres undefined) gave Glyco luc inh 1 and CaV13 ICDI inh -11.
`COc1ccc(C2c3ccc(O)cc3Oc3ncn(Cc4ccco4)c(=N)c32)cc1` (centres undefined) gave PvdQ acylase -11, Glyco luc inh 4, T cruzi repl 50, PfHsp90 set2 -26, CaV13 ICDI inh -6 and HSF1 activator 75*.
Screening Clc1ccc(Nc2nc(-c3ccncc3)cs2)cc1 returned PvdQ acylase -3, Glyco luc inh -7, T cruzi repl 57*, PfHsp90 set2 -25 and HSF1 activator 18.
O=C(Nc1ccccc1Cc1ccccc1)c1ccncc1 was read as PvdQ acylase 5, Glyco luc inh 0, T cruzi repl 59*, PfHsp90 set2 -1, CaV13 ICDI inh -11 and HSF1 activator 2.
For C[C@H](CO)N1C[C@H](C)[C@@H](CN(C)S(=O)(=O)c2ccc(F)cc2)Oc2ccc(NC(=O)C3CCCCC3)cc2C1=O the results were PvdQ acylase -6, Glyco luc inh 2, PfHsp90 set2 -2 and CaV13 ICDI inh -3.
C[C@H](O)[C@@H]1C(=O)N2CCc3c([nH]c4ccccc34)[C@@H]2C[C@@H]1N(C)C(=O)Nc1ccc(Br)cc1 was read as CaV13 ICDI inh -5.
For O=C(Nc1ccc(Nc2cccnc2)cc1)c1c[nH]c2ccccc12 the results were CaV13 ICDI inh -2.
For Cc1ccc(NC(=O)OCCN(C)C(=O)Nc2ccc(C)cc2C)c(C)c1 the results were CaV13 ICDI inh -3.
For N#CC1(C(N)=O)OC12CCS(=O)(=O)c1ccccc12 (centres undefined) the results were PvdQ acylase -3, Glyco luc inh 0, PfHsp90 set2 17 and CaV13 ICDI inh -7.
Screening CCOc1cc(/C=C2\CCCc3c2nc2ccccc2c3C(=O)O)ccc1OC returned PvdQ acylase -4, Glyco luc inh 2, T cruzi repl -6, PfHsp90 set2 0, CaV13 ICDI inh 5 and HSF1 activator 56*.
For CCOC(=O)[C@]12CCCC=C1N(Cc1ccc(Cl)cc1Cl)C(=O)[C@H](CC(=O)NCc1ccc(OC)c(OC)c1)C2 the results were CaV13 ICDI inh -2.
Screening COC(=O)C1=C(C)N(CC(C)C)C(=S)NC1c1cccc(OC)c1 (centres undefined) returned CaV13 ICDI inh -3.
`Cc1ccc(S(=O)(=O)N2C[C@H]3C(=O)C[C@@H](c4ccccc4)N(S(=O)(=O)c4ccc(Br)cc4)[C@H]3C[C@H]2c2ccccc2)cc1` gave Glyco luc inh -4 and CaV13 ICDI inh -4.
COc1ccc2c(c1)[C@@]1(OCCC=C[C@H]1C)C(=O)N2Cc1ccc(F)cc1 was read as CaV13 ICDI inh -5.
For COC(=O)[C@]12C[C@H](CC(=O)N3CCN(C(=O)c4ccco4)CC3)C(=O)N(Cc3ccc4c(c3)OCO4)C1=C[C@H](C(C)(C)C)O[C@@H]2C the results were CaV13 ICDI inh -8.
For Cc1cc(C)n(S(=O)(=O)/C=C/c2ccccc2)n1 the results were PvdQ acylase -3, Glyco luc inh -3, T cruzi repl -2, PfHsp90 set2 -8, CaV13 ICDI inh -4 and HSF1 activator 54*.
Screening CCC(C)NCCOCCOc1ccc(C)cc1Br (centres undefined) returned PvdQ acylase 8, Glyco luc inh 1, T cruzi repl 44, PfHsp90 set2 22, CaV13 ICDI inh -8 and HSF1 activator 31.
For COc1cc(/C=N/NC(=O)c2ccc(Cl)cc2)ccc1OCC(=O)N1CC(C)OC(C)C1 (centres undefined) the results were PvdQ acylase 12, Glyco luc inh -1, T cruzi repl -11, PfHsp90 set2 10, CaV13 ICDI inh -2 and HSF1 activator 56*.
`Cc1ccc(C(=O)Oc2oc(-c3ccccc3)nc2C=Nc2ccc(N(C)C)cc2)cc1` gave PvdQ acylase -5, Glyco luc inh -5, T cruzi repl -8, PfHsp90 set2 4, CaV13 ICDI inh -3 and HSF1 activator 144*.
For Nc1nc(Sc2ccc([N+](=O)[O-])cc2[N+](=O)[O-])n[nH]1 the results were PvdQ acylase -20, Glyco luc inh 5, T cruzi repl 15, PfHsp90 set2 -31, CaV13 ICDI inh -3 and HSF1 activator 16.
Cc1ccc(NC(=O)Nc2ccnc(-c3cccnc3)n2)cc1 was read as PvdQ acylase 0, Glyco luc inh 4, T cruzi repl -3, PfHsp90 set2 0 and CaV13 ICDI inh 43*.

Compound activity: PubChem, Broad Institute
